# Columns and labels:
# Assay type in all cases: in vivo, human
# [1] = Phase 1 safety evaluation
# How it was run: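 3 + 3 escalation of oral test compound, 40, 60 or 80 mg BID 4 h apart, 7 days on and 7 off, after a single dose on D-3. Investigators graded AEs at every visit per CTCAE v5.0. DLT was assessed over cycle 1 and covered grade 4 cytopenias, febrile or bleeding grade ≥3 cytopenias, and grade ≥3 non-hematological toxicity. Safety set: ≥1 dose and ≥1 safety evaluation.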
# [2] = Phase 1 plasma pharmacokinetics; settings: for increase of exposure (plasma concentration) with dose: dose range 40–80 mg BID; for AUC(0-t) / AUC(0-inf) / Cmax / half-life / Tmax / MRT last: human, plasma; for AUC(0-t): AUC0-t; for AUC(0-t) / AUC(0-inf) / Cmax: Mean ± SD; for AUC(0-inf): AUC0-∞; for half-life: T1/2, Median; for Tmax: Median; for MRT last: po
# r/r B cell NHL = test: Phase 1 efficacy
# [3] = C1D7 compared to C1D1, 40–80 mg BID
# [4] = oral, 40 mg, abexinostat continuous administration (BID, 4-h interval) on C1D1, 40 mg (n = 4)
# [5] = oral, 40 mg, abexinostat continuous administration (BID, 4-h interval) on C1D7, 40 mg (n = 4)
# [6] = oral, 60 mg, abexinostat continuous administration (BID, 4-h interval) on C1D1, 60 mg (n = 3)
# [7] = oral, 60 mg, abexinostat continuous administration (BID, 4-h interval) on C1D7, 60 mg (n = 3)
# [8] = oral, 80 mg, abexinostat continuous administration (BID, 4-h interval) on C1D1, 80 mg (n = 4)
# [9] = oral, 80 mg, abexinostat continuous administration (BID, 4-h interval) on C1D7, 80 mg (n = 4)
structure (smiles),measurement,setting,value
"CN(C)Cc1c(C(=O)NCCOc2ccc(C(=O)NO)cc2)oc2ccccc12 [abexinostat, Abexinostat]",TEAE: Hyperglycemia,"[1]; Total (n = 11), Any grade",3 (27.3) n (%)
same,TEAE: Hypertriglyceridemia,"[1]; Total (n = 11), Any grade",6 (54.5) n (%)
same,TEAE: Hyperuricemia,"[1]; Total (n = 11), Any grade",3 (27.3) n (%)
same,TEAE: Hypoalbuminemia,"[1]; Total (n = 11), Any grade",5 (45.5) n (%)
same,TEAE: Hypoproteinemia,"[1]; Total (n = 11), Any grade",5 (45.5) n (%)
same,TEAE: Leukopenia,"[1]; Total (n = 11), Any grade",4 (36.4) n (%)
same,TEAE: Lymphopenia,"[1]; Total (n = 11), Any grade",3 (27.3) n (%)
same,TEAE: Nausea,"[1]; Total (n = 11), Any grade",3 (27.3) n (%)
same,TEAE: Neutropenia,"[1]; Total (n = 11), Any grade",5 (45.5) n (%)
same,TEAE: Thrombocytopenia,"[1]; Total (n = 11), Any grade",5 (45.5) n (%)
same,TEAE: Urinary white blood cell positivity,"[1]; Total (n = 11), Any grade",3 (27.3) n (%)
same,TEAE: Any TEAEs,"[1]; Total (n = 11), ≥ Grade 3",5 (45.5) n (%)
same,TEAE: Hyperglycemia,"[1]; Total (n = 11), ≥ Grade 3",1 (9.1) n (%)
same,TEAE: Hypertriglyceridemia,"[1]; Total (n = 11), ≥ Grade 3",3 (27.3) n (%)
same,TEAE: Thrombocytopenia,"[1]; Total (n = 11), ≥ Grade 3",2 (18.2) n (%)
same,dose limiting toxicity (DLT),"[1]; dose escalation 40, 60, 80 mg BID, assessed after cycle 1",No DLT
same,≥ grade 3 thrombocytopenia,"[1]; safety set, all doses, 2/11 (abstract: grade 3)",18.2%
same,≥ grade 3 hypertriglyceridemia,"[1]; safety set, all doses, 3/11 (abstract: grade 3)",27.3%
same,any grade TEAE: abnormal T wave on electrocardiogram,"[1]; safety set, all doses, 4/11",36.4%
same,any grade TEAE: anemia,"[1]; safety set, all doses, 4/11",36.4%
same,any grade TEAE: diarrhea,"[1]; safety set, all doses, 4/11",36.4%
same,any grade TEAE: fatigue,"[1]; safety set, all doses, 4/11",36.4%
same,any grade TEAE: leukopenia,"[1]; safety set, all doses, 4/11",36.4%
same,any grade TEAE: hypoalbuminemia,"[1]; safety set, all doses, 5/11",45.5%
same,any grade TEAE: hypoproteinemia,"[1]; safety set, all doses, 5/11",45.5%
same,any grade TEAE: neutropenia,"[1]; safety set, all doses, 5/11",45.5%
same,any grade TEAE: thrombocytopenia,"[1]; safety set, all doses, 5/11",45.5%
same,any grade TEAE: hypertriglyceridemia,"[1]; safety set, all doses, 6/11",54.5%
same,grade of most TEAEs,"[1]; safety set, n = 11",grade 1 or 2
same,average accumulation ratio for Cmax (RA-Cmax),[2]; [3],0.94–1.48
same,average accumulation ratio for the AUC (RA-AUC),[2]; [3],1.16–1.52
same,increase of exposure (plasma concentration) with dose,[2],approximately dose-proportional
same,increase of exposure (plasma concentration) with dose,[2]; listed as Abexinostat,dose-proportional
same,AUC(0-t),[2]; [4],339 ± 90.9 ng·h/mL
same,AUC(0-t),[2]; [5],463 ± 32.5 ng·h/mL
same,AUC(0-inf),[2]; [4],361 ± 88.3 ng·h/mL
same,AUC(0-inf),[2]; [5],491 ± 43.7 ng·h/mL
same,Cmax,[2]; [4],98.1 ± 27.6 ng/mL
same,Cmax,[2]; [5],107 ± 16.3 ng/mL
same,half-life,[2]; [4],3.69 h
same,half-life,[2]; [5],4.84 h
same,Tmax,[2]; [4],1 h
same,Tmax,[2]; [5],1 h
same,AUC(0-t),[2]; [6],521 ± 60.6 ng·h/mL
same,AUC(0-t),[2]; [7],600 ± 53.8 ng·h/mL
same,AUC(0-inf),[2]; [6],563 ± 69.6 ng·h/mL
same,AUC(0-inf),[2]; [7],656 ± 72 ng·h/mL
same,Cmax,[2]; [6],115 ± 24.2 ng/mL
same,Cmax,[2]; [7],104 ± 26.9 ng/mL
same,half-life,[2]; [6],6.28 h
same,half-life,[2]; [7],6.53 h
same,Tmax,"[2]; oral, 60 mg, abexinostat continuous administration (BID, 4-h interval) on C1D1, 60 mg (n = 3), abexinostat value footnoted: 0.5 h after second dose",4.55 h
same,Tmax,[2]; [7],0.48 h
same,AUC(0-t),[2]; [8],603 ± 104 ng·h/mL
same,AUC(0-t),[2]; [9],767 ± 140 ng·h/mL
same,AUC(0-inf),[2]; [8],625 ± 116 ng·h/mL
same,AUC(0-inf),[2]; [9],744 ± 132 ng·h/mL
same,Cmax,[2]; [8],128 ± 25.3 ng/mL
same,Cmax,[2]; [9],184 ± 27 ng/mL
same,half-life,[2]; [8],5.13 h
same,half-life,[2]; [9],5.03 h
same,Tmax,"[2]; oral, 80 mg, abexinostat continuous administration (BID, 4-h interval) on C1D1, 80 mg (n = 4), abexinostat value footnoted: 0.97 h after second dose",4.78 h
same,Tmax,[2]; [9],2.74 h
same,MRT last,[2]; 40 mg,2.8 h
same,MRT last,[2]; 60 mg,6.97 h
same,MRT last,[2]; 80 mg,3.47 h
same,accumulation,[2]; on C1D7,slight accumulation
same,absorption,[2]; oral,rapidly absorbed
same,12-month PFS rate,r/r B cell NHL; FAS,30.0%
same,30-month PFS rate,r/r B cell NHL; FAS,20.0%
same,39-month OS rate,r/r B cell NHL; FAS,64.8%
same,duration of response (DoR),r/r B cell NHL; FAS,not reached
same,median overall survival (OS),r/r B cell NHL; FAS,not reached
same,median progression-free survival (PFS),r/r B cell NHL; FAS,5.01 months
same,objective response rate (ORR),"r/r B cell NHL; FAS, 4/10, all doses",40.0%
same,disease control rate (DCR),"r/r B cell NHL; FAS, 6/10",60%
same,PFS of the patient who achieved CR,"r/r B cell NHL; Patient 2, DLBCL, 40 mg BID, still on treatment",over 30 months
same,patients still alive,"r/r B cell NHL; at data cutoff November 30, 2023",Seven patients
same,median DoR,r/r B cell NHL; patients with FL,7.82 months
same,median PFS,r/r B cell NHL; patients with FL,8.38 months
same,ORR,"r/r B cell NHL; patients with FL, 3/6",50%
same,DCR,"r/r B cell NHL; patients with FL, 5/6",83.3%
same,DCR,"r/r B cell NHL; r/r DLBCL patients, 1/4",25%
same,ORR,"r/r B cell NHL; r/r DLBCL patients, 1/4",25%

# Source: publication PMC12123727 (BMC Cancer, 2025)
